Measurements taken from ChEMBL document CHEMBL1150393, “Evaluation of radiolabeled (hetero)aromatic analogues of N-(2-diethylaminoethyl)-4-iodobenzamide for imaging and targeted radionuclide therapy of melanoma” (J Med Chem, 2008).

Columns and labels:
Details in all cases: in vivo
[1] = Biodistribution in gall bladder of C57BL/6 mouse bearing mouse B16-F0 cells at 0.74 to 0.92 MBq, iv after 6 hrs; type: ADME, organism-based
Procedure, shortened: (§1)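 Male C57BL6 mice with s.c. left-flank B16-F0 melanoma (5 × 10⁵ cells in PBS). Two mice per time point frozen in liquid nitrogen after CO₂ sacrifice. Eight 40 µm whole-body cryosections per mouse read by multiwire proportional counter. cpm/mm² converted to kBq/g and expressed as %ID/g.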

[2] = Biodistribution in tumor of C57BL/6 mouse bearing mouse B16-F0 cells at 0.74 to 0.92 MBq, iv after 1 hr; type: ADME, organism-based, Neoplasm
Procedure, shortened: (§2)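 [¹²⁵I]-labelled compound given iv by tail vein (0.1 µmol per mouse) to male C57BL6 mice bearing s.c. B16-F0 flank tumours (5 × 10⁵ cells in PBS). Two mice per time point were killed by CO₂, frozen in liquid nitrogen and cut into 40 µm cryosections, eight slices per mouse. Slice radioactivity was read on a multiwire proportional counter, converted to kBq/g and reported as %ID/g.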

[3] = Ratio of drug level in tumor to liver of C57BL/6 mouse bearing mouse B16-F0 cells at 0.74 to 0.92 MBq, iv after 6 hrs; type: ADME, organism-based
Procedure, shortened: (§3)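 Tumour and organ radioactive concentrations came from whole-body cryosection counting (40 µm slices, eight per mouse, two mice per time) after tail-vein injection of the [¹²⁵I]-labelled compound (0.1 µmol) into male C57BL6 mice bearing s.c. B16-F0 melanoma. Each value is the ratio of the tumour concentration to the organ concentration.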

[4] = Ratio of drug level in tumor to lung of C57BL/6 mouse bearing mouse B16-F0 cells at 0.74 to 0.92 MBq, iv after 6 hrs; type: ADME, organism-based; procedure, shortened: as §3
[5] = Ratio of drug level in tumor to brain of C57BL/6 mouse bearing mouse B16-F0 cells at 0.74 to 0.92 MBq, iv after 3 hrs; type: ADME, organism-based; procedure, shortened: as §3
[6] = Ratio of drug level in tumor to brain of C57BL/6 mouse bearing mouse B16-F0 cells at 0.74 to 0.92 MBq, iv after 6 hrs; type: ADME, organism-based; procedure, shortened: as §3
Brain = experiment: Biodistribution in brain of C57BL/6 mouse bearing mouse B16-F0 cells at 0.74 to 0.92 MBq, iv after 6 hrs; type: ADME, organism-based; procedure, shortened: as §1
[7] = Biodistribution in intestinal content of C57BL/6 mouse bearing mouse B16-F0 cells at 0.74 to 0.92 MBq, iv after 3 hrs; type: ADME, organism-based; procedure, shortened: as §1
[8] = Biodistribution in intestinal content of C57BL/6 mouse bearing mouse B16-F0 cells at 0.74 to 0.92 MBq, iv after 6 hrs; type: ADME, organism-based; procedure, shortened: as §1
[9] = Biodistribution in Stomach content of C57BL/6 mouse bearing mouse B16-F0 cells at 0.74 to 0.92 MBq, iv after 24 hrs; type: ADME, organism-based; procedure, shortened: as §1
Muscle tissue = experiment: Biodistribution in muscle of C57BL/6 mouse bearing mouse B16-F0 cells at 0.74 to 0.92 MBq, iv after 6 hrs; type: ADME, organism-based; procedure, shortened: as §1
Pancreas [10] = experiment: Biodistribution in pancreas of C57BL/6 mouse bearing mouse B16-F0 cells at 0.74 to 0.92 MBq, iv after 3 hrs; type: ADME, organism-based; procedure, shortened: as §1
Pancreas [11] = experiment: Biodistribution in pancreas of C57BL/6 mouse bearing mouse B16-F0 cells at 0.74 to 0.92 MBq, iv after 6 hrs; type: ADME, organism-based; procedure, shortened: as §1
Lung [12] = experiment: Biodistribution in lung of C57BL/6 mouse bearing mouse B16-F0 cells at 0.74 to 0.92 MBq, iv after 3 hrs; type: ADME, organism-based; procedure, shortened: as §1
Lung [13] = experiment: Biodistribution in lung of C57BL/6 mouse bearing mouse B16-F0 cells at 0.74 to 0.92 MBq, iv after 6 hrs; type: ADME, organism-based; procedure, shortened: as §1
Spleen [14] = experiment: Biodistribution in spleen of C57BL/6 mouse bearing mouse B16-F0 cells at 0.74 to 0.92 MBq, iv after 6 hrs; type: ADME, organism-based; procedure, shortened: as §2
Kidney [15] = experiment: Biodistribution in kidney of C57BL/6 mouse bearing mouse B16-F0 cells at 0.74 to 0.92 MBq, iv after 1 hr; type: ADME, organism-based; procedure, shortened: as §1
Blood [16] = experiment: Biodistribution in blood of C57BL/6 mouse bearing mouse B16-F0 cells at 0.74 to 0.92 MBq, iv after 1 hr; type: ADME, organism-based; procedure, shortened: as §1
Blood [17] = experiment: Biodistribution in blood of C57BL/6 mouse bearing mouse B16-F0 cells at 0.74 to 0.92 MBq, iv after 3 hrs; type: ADME, organism-based; procedure, shortened: as §1
Thyroid gland [18] = experiment: Biodistribution in thyroid of C57BL/6 mouse bearing mouse B16-F0 cells at 0.74 to 0.92 MBq, iv after 1 hr; type: ADME, organism-based; procedure, shortened: as §2
Thyroid gland [19] = experiment: Biodistribution in thyroid of C57BL/6 mouse bearing mouse B16-F0 cells at 0.74 to 0.92 MBq, iv after 3 hrs; type: ADME, organism-based; procedure, shortened: as §2
Thyroid gland [20] = experiment: Biodistribution in thyroid of C57BL/6 mouse bearing mouse B16-F0 cells at 0.74 to 0.92 MBq, iv after 6 hrs; type: ADME, organism-based; procedure, shortened: as §2
Thyroid gland [21] = experiment: Biodistribution in thyroid of C57BL/6 mouse bearing mouse B16-F0 cells at 0.74 to 0.92 MBq, iv after 72 hrs; type: ADME, organism-based; procedure, shortened: as §2
[22] = Biodistribution in uvea of C57BL/6 mouse bearing mouse B16-F0 cells at 0.74 to 0.92 MBq, iv after 1 hr; type: ADME, organism-based, Uveal tract; procedure, shortened: as §2
[23] = Biodistribution in uvea of C57BL/6 mouse bearing mouse B16-F0 cells at 0.74 to 0.92 MBq, iv after 3 hrs; type: ADME, organism-based, Uveal tract; procedure, shortened: as §2
[24] = Biodistribution in uvea of C57BL/6 mouse bearing mouse B16-F0 cells at 0.74 to 0.92 MBq, iv after 72 hrs; type: ADME, organism-based, Uveal tract; procedure, shortened: as §2
[25] = Biodistribution in intestinal content of C57BL/6 mouse bearing mouse B16-F0 cells at 0.74 to 0.92 MBq, iv after 24 hrs; type: ADME, organism-based; procedure, shortened: as §1
[26] = Biodistribution in Stomach content of C57BL/6 mouse bearing mouse B16-F0 cells at 0.74 to 0.92 MBq, iv after 72 hrs; type: ADME, organism-based; procedure, shortened: as §1
[27] = Ratio of drug level in tumor to lung of C57BL/6 mouse bearing mouse B16-F0 cells at 0.74 to 0.92 MBq, iv after 24 hrs; type: ADME, organism-based; procedure, shortened: as §3
Liver = experiment: Biodistribution in liver of C57BL/6 mouse bearing mouse B16-F0 cells at 0.74 to 0.92 MBq, iv after 72 hrs; type: ADME, organism-based; procedure, shortened: as §1
Lung [28] = experiment: Biodistribution in lung of C57BL/6 mouse bearing mouse B16-F0 cells at 0.74 to 0.92 MBq, iv after 24 hrs; type: ADME, organism-based; procedure, shortened: as §1
Spleen [29] = experiment: Biodistribution in spleen of C57BL/6 mouse bearing mouse B16-F0 cells at 0.74 to 0.92 MBq, iv after 24 hrs; type: ADME, organism-based; procedure, shortened: as §2
Spleen [30] = experiment: Biodistribution in spleen of C57BL/6 mouse bearing mouse B16-F0 cells at 0.74 to 0.92 MBq, iv after 72 hrs; type: ADME, organism-based; procedure, shortened: as §2
Kidney [31] = experiment: Biodistribution in kidney of C57BL/6 mouse bearing mouse B16-F0 cells at 0.74 to 0.92 MBq, iv after 24 hrs; type: ADME, organism-based; procedure, shortened: as §1

| Drug uptake [2] [% ID/g] | Ratio [3] | Ratio [4] | Ratio [5] | Drug uptake [7] [% ID/g] | Drug uptake [8] [% ID/g] | Drug uptake [9] [% ID/g] | Drug uptake (Muscle tissue) [% ID/g] | Drug uptake (Lung [12]) [% ID/g] | Drug uptake (Lung [13]) [% ID/g] | Drug uptake (Spleen [14]) [% ID/g] | Drug uptake (Kidney [15]) [% ID/g] | Drug uptake (Blood [16]) [% ID/g] | Drug uptake (Blood [17]) [% ID/g] | Drug uptake (Thyroid gland [18]) [% ID/g] | Drug uptake (Thyroid gland [19]) [% ID/g] | Drug uptake (Thyroid gland [20]) [% ID/g] | Drug uptake [22] [% ID/g] | Drug uptake [23] [% ID/g] | Drug uptake [24] [% ID/g] | SMILES | also measured |
| --- | --- | --- | --- | --- | --- | --- | --- | --- | --- | --- | --- | --- | --- | --- | --- | --- | --- | --- | --- | --- | --- |
| 15.5 | 3.33 | 2.17 | 42.14 | 4.94 | 2.98 | 1.46 | 0.53 | 3.96 | 3.21 | 2.35 | 6.08 | 6.67 | 4.22 | 25.29 | 59.09 | 7.92 | 16.66 | 12.69 | 2.54 | CCN(CC)CCNC(=O)c1ccc([125I])nc1.Cl.Cl | Drug uptake [1]: 4.9 % ID/g; Ratio [6]: 58.08; Drug uptake (Brain): 0.12 % ID/g; Drug uptake (Pancreas [10]): 2.53 % ID/g; Drug uptake (Pancreas [11]): 2.27 % ID/g; Drug uptake (Thyroid gland [21]): 178.8 % ID/g |
| 13 | 3.28 | 4.22 | 14.6 | 25.85 | 18.72 | 3.1 | 0.38 | 4.43 | 2.12 | 8.05 | 13.3 | 2.97 | 1.77 |  |  |  | 13.21 | 13.9 | 7.84 | CCN(CC)CCNC(=O)c1ccc2cc([125I])ccc2c1.Cl | Ratio [6]: 35.8; Drug uptake (Brain): 0.25 % ID/g; Drug uptake (Pancreas [10]): 8.19 % ID/g |
| 23.2 | 7.69 | 9.03 | 32.18 | 47.65 | 43.48 | 0.62 | 0.24 | 1.87 | 1.26 |  | 4.01 | 2.21 | 1.88 | 20.16 | 41.44 | 56.95 | 24.11 | 20.3 | 13.06 | CCN(CC)CCNC(=O)c1ccc2cncc([125I])c2n1.Cl.Cl | Drug uptake [1]: 28.67 % ID/g; Drug uptake [25]: 0.82 % ID/g; Drug uptake [26]: 2.13 % ID/g |
| 17 | 5.4 | 9.13 | 26.87 | 17.45 |  |  | 0.87 | 5.68 | 4.46 |  | 16.46 | 3.45 | 2.91 |  | 39.76 | 83.77 | 33.82 | 24.79 | 25.26 | CCN(CC)CCNC(=O)c1cnc2cc([125I])ccc2n1.Cl.Cl | Drug uptake [1]: 33.38 % ID/g; Drug uptake [26]: 2.23 % ID/g |
| 8.8 | 4.41 | 13.3 | 31.29 | 138.09 | 135.67 | 1.61 | 0.19 | 1.92 | 1.45 | 11.34 | 6.5 | 3.57 | 1.91 | 16.78 | 22.43 | 40.63 | 28.64 | 20.11 | 10.11 | CCN(CC)CCNC(=O)c1cc2cc([125I])ccc2o1.Cl | Drug uptake [25]: 2.33 % ID/g; Drug uptake (Thyroid gland [21]): 15.7 % ID/g |
| 19.6 | 2.42 | 3.23 | 30.54 | 20.65 | 23.36 | 2.33 | 0.95 | 5.58 | 5.32 | 7.6 | 11.82 | 7.01 | 5.57 |  |  |  | 32.71 | 33.1 | 18.3 | CCN(CC)CCNC(=O)c1ccc2cc([125I])ccc2n1.Cl.Cl | Ratio [27]: 22.89; Ratio [6]: 46.51; Drug uptake (Brain): 0.37 % ID/g; Drug uptake [25]: 1.45 % ID/g; Drug uptake (Liver): 1.23 % ID/g; Drug uptake (Pancreas [10]): 6.17 % ID/g; Drug uptake (Lung [28]): 0.53 % ID/g; Drug uptake (Spleen [29]): 2.66 % ID/g; Drug uptake (Spleen [30]): 1.85 % ID/g; Drug uptake (Kidney [31]): 0.34 % ID/g |
| 7.3 | 5.14 | 3.86 | 79.11 | 68.64 | 29.16 | 0.75 |  | 2.76 | 2.05 |  | 4.62 | 2.15 | 2.65 | 16.88 | 35.71 | 48.93 | 18.08 | 13.87 | 9.73 | CCN(CC)CCNC(=O)c1cc2c([125I])cccc2cn1.Cl.Cl | Drug uptake [25]: 1.7 % ID/g; Drug uptake (Spleen [30]): 1.62 % ID/g; Drug uptake (Thyroid gland [21]): 132.79 % ID/g |
